Measured values taken from ChEMBL document CHEMBL5107942, “Boron-based hybrids as novel scaffolds for the development of drugs with neuroprotective properties” (RSC Med Chem, 2021).
The source made the active and inactive calls. No cut-off for these calls is given here.

Tests used:
[1] = tested on: SH-SY5Y; assay: Neuroprotective activity against amyloid beta (1 to 42)-induced neurotoxicity in human SH-SY5Y cells assessed as increase in cell viability at 50 uM incubated for 24 hrs by MTT assay; format: functional
Method in brief: (§1)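 Differentiated SH-SY5Y cells co-treated 24 h with compound (0.1–100 μM) and Aβ1-42 (20 μM). Vehicle 0.1% DMSO; 1% Triton X positive control. MTT added for 3 h at 37 °C, formazan dissolved in DMSO, absorbance read at 570 nm. Mean ± SD from at least six independent experiments.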

[2] = tested on: SH-SY5Y; assay: Neuroprotective activity against amyloid beta (1 to 42)-induced Alzheimer's disease model in human SH-SY5Y cells assessed as decrease in AChE activity at 25 uM incubated for 24 hrs by Colorimetric assay; format: functional; design: scale not given: the % may be the effect or the level left
Method in brief: (§2)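 SH-SY5Y cells grown in DMEM:F12 with 10% FBS, differentiated with retinoic acid for 5 days, then serum-free medium with 10 μM retinoic acid plus 25 ng/mL BDNF, used within 10 days. Co-treated with 20 μM Aβ1-42 for 24 h; DMSO ≤0.1% vehicle. Cells lysed 15 min at room temperature, centrifuged; AChE measured in supernatant by colorimetric kit at 410 nm.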

[3] = tested on: SH-SY5Y; assay: Neuroprotective activity against amyloid beta (1 to 42)-induced neurotoxicity in human SH-SY5Y cells assessed as increase in cell viability at 25 uM incubated for 24 hrs by MTT assay; format: functional; method in brief: as §1
[4] = tested on: SH-SY5Y; assay: Neuroprotective activity against amyloid beta (1 to 42)-induced neurotoxicity in human SH-SY5Y cells assessed as increase in cell viability at 0.1 to 100 uM incubated for 24 hrs by MTT assay; format: functional, cell-based; conditions: dose 0.1-100 µM; method in brief: as §1
[5] = tested on: SH-SY5Y; assay: Neuroprotective activity against amyloid beta (1 to 42)-induced neurotoxicity in human SH-SY5Y cells assessed as increase in cell viability at 100 uM incubated for 24 hrs by MTT assay; format: functional; method in brief: as §1
[6] = tested on: SH-SY5Y; assay: Neuroprotective activity against amyloid beta (1 to 42)-induced neurotoxicity in human SH-SY5Y cells assessed as increase in cell viability at 25 uM incubated for 24 hrs by LDH release assay; format: functional
Method in brief: (§3)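 Differentiated SH-SY5Y cells exposed 24 h to compound with Aβ1-42 (20 μM). Supernatant mixed 1:1 with LDH reaction mixture and held 30 min at room temperature. Lactate-to-pyruvate conversion with NAD+ reduction read as absorbance at 490 nm. Mean ± SD, at least six independent experiments.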

[7] = tested on: SH-SY5Y; assay: Neuroprotective activity against amyloid beta (1 to 42)-induced neurotoxicity in human SH-SY5Y cells assessed as increase in cell viability at 50 uM incubated for 24 hrs by LDH release assay; format: functional; method in brief: as §3
[8] = tested on: SH-SY5Y; assay: Neuroprotective activity against amyloid beta (1 to 42)-induced neurotoxicity in human SH-SY5Y cells assessed as increase in cell viability at 100 uM incubated for 24 hrs by LDH release assay; format: functional; method in brief: as §3
[9] = tested on: SH-SY5Y; assay: Neuroprotective activity against amyloid beta (1 to 42)-induced Alzheimer's disease model in human SH-SY5Y cells assessed as decrease in AChE activity at 50 uM incubated for 24 hrs by Colorimetric assay; format: functional; design: scale not given: the % may be the effect or the level left; method in brief: as §2
[10] = tested on: SH-SY5Y; assay: Antioxidant activity against amyloid beta (1 to 42)-induced Alzheimer's disease model in human SH-SY5Y cells assessed as increase of TAC level at 25 uM by ABTS assay; format: functional, cell-based
Method in brief: (§4)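 Differentiated SH-SY5Y cells: grown in DMEM:F12 with 10% FBS, then 10 μg/mL retinoic acid for 5 days, then serum-free medium with 10 μM retinoic acid and 25 ng/mL BDNF. Co-exposed 24 h to Aβ1-42 (20 μM) plus compound. Vehicle 0.1% DMSO. Automated kits on culture samples. TAC: ABTS decolorization at 660 nm, Trolox calibration. TOS: ferrous-to-ferric chelator oxidation, H2O2 calibration, µM H2O2 equivalent/L. n = 6.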

[11] = tested on: SH-SY5Y; assay: Antioxidant activity against amyloid beta (1 to 42)-induced Alzheimer's disease model in human SH-SY5Y cells assessed as decrease of TOS level at 25 uM; format: functional, cell-based; method in brief: as §4
[12] = tested on: SH-SY5Y; assay: Antioxidant activity against amyloid beta (1 to 42)-induced Alzheimer's disease model in human SH-SY5Y cells assessed as increase of TAC level at 50 uM by ABTS assay; format: functional, cell-based; method in brief: as §4
[13] = tested on: SH-SY5Y; assay: Antioxidant activity against amyloid beta (1 to 42)-induced Alzheimer's disease model in human SH-SY5Y cells assessed as decrease of TOS level at 50 uM; format: functional, cell-based; method in brief: as §4
[14] = tested on: SH-SY5Y; assay: Neuroprotective activity against amyloid beta (1 to 42)-induced Alzheimer's disease model in human SH-SY5Y cells assessed as protection against amyloid beta (1 to 42)-induced nuclear integrity damage at 25 uM incubated for 24 hrs by Hoechst 33258 staining fluorescence microscopy; format: functional, cell-based
Method in brief: (§5)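 RA/BDNF-differentiated SH-SY5Y cells incubated 24 h with Aβ1-42 (20 μM) alone or with test agent at 25 or 50 μM. Fixed in 4% paraformaldehyde in PBS, 30 min at 4 °C. Stained with 1 mM Hoechst 33258 for 5 min at room temperature. Nuclear morphology examined by fluorescence microscopy.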

[15] = tested on: SH-SY5Y; assay: Neuroprotective activity against amyloid beta (1 to 42)-induced Alzheimer's disease model in human SH-SY5Y cells assessed as protection against amyloid beta (1 to 42)-induced nuclear integrity damage at 50 uM incubated for 24 hrs by Hoechst 33258 staining fluorescence microscopy; format: functional, cell-based; method in brief: as §5
[16] = tested on: SH-SY5Y; assay: Neuroprotective activity against amyloid beta (1 to 42)-induced Alzheimer's disease model in human SH-SY5Y cells assessed as inhibition of apoptosis at 25 uM incubated for 24 hrs by Hoechst 33258 staining fluorescence microscopy; format: functional, cell-based; method in brief: as §5
[17] = tested on: SH-SY5Y; assay: Neuroprotective activity against amyloid beta (1 to 42)-induced Alzheimer's disease model in human SH-SY5Y cells assessed as inhibition of apoptosis at 50 uM incubated for 24 hrs by Hoechst 33258 staining fluorescence microscopy; format: functional, cell-based; method in brief: as §5
[18] = tested on: SH-SY5Y; assay: Neuroprotective activity against amyloid beta (1 to 42)-induced Alzheimer's disease model in human SH-SY5Y cells assessed as reduction in necrosis rate at 25 to 50 uM incubated for 24 hrs by Annexin V-FITC/propidium iodide staining flow cytometry; format: functional, cell-based; conditions: dose 25-50 µM, DDE = dose-dependent effect
Method in brief: (§6)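 Differentiated SH-SY5Y cells given 24 h Aβ1-42 (20 μM) with or without compound. 5 x 10^4 cells pelleted and resuspended in 1X binding buffer. Annexin V-FITC and PI added, 5 min in the dark, then fixed in 4% paraformaldehyde. Flow cytometry sorted cells into viable, early apoptotic, late apoptotic/necrotic and necrotic fractions.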

[19] = tested on: SH-SY5Y; assay: Neuroprotective activity against amyloid beta (1 to 42)-induced Alzheimer's disease model in human SH-SY5Y cells assessed as reduction in necrosis rate incubated for 24 hrs by Annexin V-FITC/propidium iodide staining flow cytometry; format: functional; design: scale not given: the % may be the effect or the level left; method in brief: as §6
[20] = Genotoxicity in human blood assessed as frequency of sister chromatid exchange at 0.1 to 100 uM by BrdU/Giemsa staining based fluorescence assay; format: toxicity, tissue-based; conditions: dose 0.1-100 µM
Method in brief: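 Human peripheral blood cultured in PB-MAX karyotyping medium with phytohemagglutinin; compounds added just before incubation. BrdU added; demecolcine at 70 h 30 min. Then 0.075 M KCl hypotonic treatment, methanol/acetic acid (3:1) fixation, slides aged 3 days, fluorescence plus Giemsa staining. 25 second-division metaphases (42–46 chromosomes) scored per condition; result given as SCEs/cell.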

[21] = Induction of DNA damage in human blood assessed as increase in 8-OH-dG level at 0.1 to 100 uM incubated for 24 hrs; format: toxicity, tissue-based; conditions: dose 0.1-100 µM
Method in brief: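 Heparinized human peripheral blood cultured with phytohemagglutinin in PB-MAX medium, with compounds added at culture start. 8-OH-dG measured by competitive ELISA (8-OH-dG–AChE conjugate competing for monoclonal antibody). Detects free and DNA-incorporated 8-OH-dG. Read at 405–420 nm.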

Row | SMILES | Activity [1] [%] | Activity [2] [%] | Activity [3] [%] | Activity [4] | Activity [5] [%] | Activity [6] [%] | Activity [7] [%] | Activity [8] [%] | Activity [9] [%] | Activity [10] | Activity [11] | Activity [12] | Activity [13] | Activity [14] | Activity [15] | Activity [16] | Activity [17] | Activity [18] | Activity [19] [%] | Activity [20] | other results
1 | CC1(C)C2CC3OB(CNC(=O)CCCC[C@H]4CCSS4)O[C@]3(C)C1C2 (stereo partly drawn) | 29.94 | 18.77 | 25.14 | Active | 32.92 | 62.91 | 67.37 | 70.65 | 22.96 | Active | Active | Active | Active | Active | Active | Active | Active | Dde | 68.38 | Non-Toxic | Activity [21]: Non-Toxic
2 | O=C(O)CCCCC1CCSS1 (stereo not drawn) [LIPOIC ACID, ALPHA] | 19.01 | 13.17 | 14.78 | Active | 20.73 | 53.05 | 58.68 | 59.86 | 16.66 | Active | Active | Active | Active | Active | Active | Active | Active | Dde | 65.97 | Non-Toxic | Activity [21]: Non-Toxic
3 | CC12CC3CC(C)(C1)CC(N)(C3)C2 [MEMANTINE] | 19.38 | 14.57 | 17.27 | Active | 17.08 | 56.81 | 59.15 | 57.28 | 19.47 | Active | Active | Active | Active | Active | Active | Active | Active | Dde | 61.67 | Non-Toxic | Activity [21]: Non-Toxic
